This is an account of results in ChEMBL document CHEMBL3244092, “Synthesis of episilon-rhodomycinone glycosides” (1977).

Active and inactive are the calls of the source. The calls are words filed in the database; no cut-off is given here.

One assay deals with Bacillus subtilis. Kind of assay: Antibacterial activity against Bacillus subtilis. In kind it is functional, organism-based.
Turning to `CC[C@@]1(O)C[C@H](O[C@H]2C[C@H](OC(C)=O)[C@H](OC(C)=O)CO2)c2c(O)c3c(c(O)c2[C@H]1C(=O)OC)C(=O)c1cccc(O)c1C3=O`, the result was Active.

Another assay relates to P388. Kind of assay: Antitumor activity against mouse P388 cells allografted in CDF mouse assessed as tumor growth inhibition at 64 mg/kg/day relative to control. In kind it is functional. In outline: (§1)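 P388 lymphatic leukemia carried in CDF mice, with compound given as a daily dose in mg/kg/day. Activity was read out as T/C, treated versus control. Route, vehicle and schedule length are not given.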
In the case of `CC[C@@]1(O)C[C@H](O[C@H]2C[C@H](OC(C)=O)[C@H](OC(C)=O)CO2)c2c(O)c3c(c(O)c2[C@H]1C(=O)OC)C(=O)c1cccc(O)c1C3=O`, the T/C came out at 125%.

In another assay the test system is P388. Kind of assay: Antitumor activity against mouse P388 cells allografted in CDF mouse assessed as tumor growth inhibition at 32 to 128 mg/kg/day relative to control. In kind it is functional. In outline:
as §1
On to `CC[C@@]1(O)C[C@H](O[C@H]2C[C@H](OC(C)=O)[C@H](OC(C)=O)CO2)c2c(O)c3c(c(O)c2[C@H]1C(=O)OC)C(=O)c1cccc(O)c1C3=O`, for which the T/C was found to be 110%.

The test system of the next assay is P388. Kind of assay: Antitumor activity against mouse P388 cells allografted in CDF mouse assessed as tumor growth inhibition at 13 mg/kg/day relative to control. In kind it is functional. In outline: as §1
`CC[C@@]1(O)C[C@H](O[C@H]2C[C@H](O)[C@H](O)CO2)c2c(O)c3c(c(O)c2[C@H]1C(=O)OC)C(=O)c1cccc(O)c1C3=O`: the T/C was found to be 115%.

The subject of the next assay is P388. In words: Antitumor activity against mouse P388 cells allografted in CDF mouse assessed as tumor growth inhibition at 18 mg/kg/day relative to control. In kind it is functional. In outline:
as §1
`CC[C@@]1(O)C[C@H](O[C@H]2C[C@H](O)[C@H](O)[C@H](C)O2)c2c(O)c3c(c(O)c2[C@H]1C(=O)OC)C(=O)c1cccc(O)c1C3=O`: the T/C worked out at 109%.

A further assay relates to Enterobacteria phage lambda. Kind of assay: Induction of lambda phage production in streptomycin-dependent lysogenic Escherichia coli W1709(lambda) assessed as ratio of plaques in treated culture to control. In kind it is functional.
Take `CC[C@@]1(O)C[C@H](O[C@@H]2O[C@H](COCc3ccccc3)[C@@H](OCc3ccccc3)[C@@H]2OCc2ccccc2)c2c(O)c3c(c(O)c2[C@H]1C(=O)OC)C(=O)c1cccc(O)c1C3=O`: the outcome was inactive.

For `CC[C@@]1(O)C[C@H](O[C@H]2C[C@H](O)[C@H](O)[C@H](C)O2)c2c(O)c3c(c(O)c2[C@H]1C(=O)OC)C(=O)c1cccc(O)c1C3=O`, the outcome was inactive.

In the case of `CC[C@@]1(O)C[C@H](O[C@@H]2O[C@@H](C)[C@@H](O)[C@@H](O)[C@@H]2O)c2c(O)c3c(c(O)c2[C@H]1C(=O)OC)C(=O)c1cccc(O)c1C3=O`, the outcome was inactive.

For the molecule `CC[C@@]1(O)C[C@H](O[C@@H]2O[C@@H](C)[C@@H](OC(C)=O)[C@@H](OC(C)=O)[C@@H]2OC(C)=O)c2c(O)c3c(c(O)c2[C@H]1C(=O)OC)C(=O)c1cccc(O)c1C3=O`, the outcome was inactive.

In the case of `CC[C@@]1(O)C[C@H](O[C@@H]2O[C@@H](CO)[C@@H](O)[C@H]2O)c2c(O)c3c(c(O)c2[C@H]1C(=O)OC)C(=O)c1cccc(O)c1C3=O`, the result was inactive.

As for `CC[C@@]1(O)C[C@H](O[C@H]2C[C@H](O)[C@H](O)CO2)c2c(O)c3c(c(O)c2[C@H]1C(=O)OC)C(=O)c1cccc(O)c1C3=O`, the outcome was inactive.

Take `CC[C@@]1(O)C[C@H](O[C@H]2C[C@H](OC(=O)c3ccc([N+](=O)[O-])cc3)[C@@H](COC(=O)c3ccc([N+](=O)[O-])cc3)O2)c2c(O)c3c(c(O)c2[C@H]1C(=O)OC)C(=O)c1cccc(O)c1C3=O`: the result was inactive.

With `CC[C@@]1(O)C[C@H](O[C@@H]2O[C@H](COC(=O)c3ccccc3)[C@@H](OC(=O)c3ccccc3)[C@H]2OC(=O)c2ccccc2)c2c(O)c3c(c(O)c2[C@H]1C(=O)OC)C(=O)c1cccc(O)c1C3=O`, the result was inactive.

For `CC[C@@]1(O)C[C@H](O[C@H]2C[C@H](OC(C)=O)[C@@H](OC(C)=O)[C@H](C)O2)c2c(O)c3c(c(O)c2[C@H]1C(=O)OC)C(=O)c1cccc(O)c1C3=O`, the result was inactive.

On to `CC[C@@]1(O)C[C@H](O[C@@H]2O[C@H](CO)[C@H](O)[C@H]2O)c2c(O)c3c(c(O)c2[C@H]1C(=O)OC)C(=O)c1cccc(O)c1C3=O`, for which the result was inactive.

`CC[C@@]1(O)C[C@H](O[C@@H]2O[C@H](CO)[C@@H](O)[C@H](O)[C@H]2O)c2c(O)c3c(c(O)c2[C@H]1C(=O)OC)C(=O)c1cccc(O)c1C3=O`: the outcome was inactive.

Consider `CC[C@@]1(O)C[C@H](O[C@@H]2OC[C@H](O)[C@H](O)[C@H]2O)c2c(O)c3c(c(O)c2[C@H]1C(=O)OC)C(=O)c1cccc(O)c1C3=O`, for which the result was inactive.

For `CC[C@@]1(O)C[C@H](O[C@@H]2O[C@@H](C)[C@H](OC(C)=O)[C@@H](OC(C)=O)[C@H]2OC(C)=O)c2c(O)c3c(c(O)c2[C@H]1C(=O)OC)C(=O)c1cccc(O)c1C3=O`, the result was inactive.

As for `CC[C@@]1(O)C[C@H](O[C@@H]2O[C@H](COC(=O)c3ccc([N+](=O)[O-])cc3)[C@H](OC(=O)c3ccc([N+](=O)[O-])cc3)[C@H]2OC(=O)c2ccc([N+](=O)[O-])cc2)c2c(O)c3c(c(O)c2[C@H]1C(=O)OC)C(=O)c1cccc(O)c1C3=O`, the outcome was inactive.

Consider `CC[C@@]1(O)C[C@H](O[C@@H]2OC[C@H](OC(C)=O)[C@@H](OC(C)=O)[C@H]2OC(C)=O)c2c(O)c3c(c(O)c2[C@H]1C(=O)OC)C(=O)c1cccc(O)c1C3=O`, for which the outcome was inactive.

Turning to `CC[C@@]1(O)C[C@H](O[C@@H]2O[C@@H](COC(=O)c3ccccc3)[C@@H](OC(=O)c3ccccc3)[C@H]2OC(=O)c2ccccc2)c2c(O)c3c(c(O)c2[C@H]1C(=O)OC)C(=O)c1cccc(O)c1C3=O`, the result was inactive.

`CC[C@@]1(O)C[C@H](O[C@@H]2O[C@H](COC(C)=O)[C@@H](OC(C)=O)[C@H](OC(C)=O)[C@H]2OC(C)=O)c2c(O)c3c(c(O)c2[C@H]1C(=O)OC)C(=O)c1cccc(O)c1C3=O`: the outcome was inactive.

On to `CC[C@@]1(O)C[C@H](O[C@@H]2OC[C@@H](OC(C)=O)[C@@H](OC(C)=O)[C@H]2OC(C)=O)c2c(O)c3c(c(O)c2[C@H]1C(=O)OC)C(=O)c1cccc(O)c1C3=O`, for which the result was inactive.

Turning to `CC[C@@]1(O)C[C@H](O[C@@H]2OC[C@@H](OC(C)=O)[C@@H](OC(C)=O)[C@@H]2OC(C)=O)c2c(O)c3c(c(O)c2[C@H]1C(=O)OC)C(=O)c1cccc(O)c1C3=O`, the result was inactive.

Consider `CC[C@@]1(O)C[C@H](O[C@@H]2OC[C@H](OC(C)=O)[C@H](OC(C)=O)[C@H]2OC(C)=O)c2c(O)c3c(c(O)c2[C@H]1C(=O)OC)C(=O)c1cccc(O)c1C3=O`, for which the result was inactive.

On to `CC[C@@]1(O)C[C@H](O[C@H]2C[C@H](O)[C@@H](CO)O2)c2c(O)c3c(c(O)c2[C@H]1C(=O)OC)C(=O)c1cccc(O)c1C3=O`, for which the outcome was inactive.

As to `CC[C@@]1(O)C[C@H](O[C@H]2C[C@H](O)[C@@H](O)[C@H](C)O2)c2c(O)c3c(c(O)c2[C@H]1C(=O)OC)C(=O)c1cccc(O)c1C3=O`, the outcome was inactive.

Take `CC[C@@]1(O)C[C@H](O[C@H]2C[C@H](OC(C)=O)[C@H](OC(C)=O)[C@H](C)O2)c2c(O)c3c(c(O)c2[C@H]1C(=O)OC)C(=O)c1cccc(O)c1C3=O`: the outcome was inactive.

Regarding `CC[C@@]1(O)C[C@H](O[C@@H]2O[C@H](CO)[C@@H](O)[C@H]2O)c2c(O)c3c(c(O)c2[C@H]1C(=O)OC)C(=O)c1cccc(O)c1C3=O`, the result was inactive.

On to `CC[C@@]1(O)C[C@H](O[C@H]2C[C@H](OC(C)=O)[C@H](OC(C)=O)CO2)c2c(O)c3c(c(O)c2[C@H]1C(=O)OC)C(=O)c1cccc(O)c1C3=O`, for which the outcome was inactive.

For the molecule `CC[C@@]1(O)C[C@H](O[C@@H]2OC[C@@H](OC(C)=O)[C@H](OC(C)=O)[C@H]2OC(C)=O)c2c(O)c3c(c(O)c2[C@H]1C(=O)OC)C(=O)c1cccc(O)c1C3=O`, the result was inactive.
